Reference: article PMC2234573 (The Journal of General Physiology, 2004)

Tests used:
[1] = test system: Ca^2+- and ATP-sensitive nonselective cation channels (CA-NSCs); test: Excised inside-out patch recording of CA-NSC channel gating; format: biochemical, rat; conditions: for Inhibition of Po / effect on gating (in words): cytosolic exposure, Fig. 3 A, −40 mV; for Prevention of inhibition by concomitantly added ATP (in words): Fig. 3 B, 100 μM ATP for PI(4,5)P2
TrpM2 = conditions: cytosolic, ref Perraud et al., 2001, Sano et al.; cited from earlier work
TrpM4b = conditions: ref Nilius et al., 2004; cited from earlier work
[2] = test system: Ca^2+- and ATP-sensitive nonselective cation channels (CA-NSCs); format: biochemical, rat; conditions: 1-mM orthovanadate solution (untreated, contains trace DV)
Summary of the method: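 Inside-out patches from rat brain capillary endothelial cells, cultured 5–6 d, at 25°C. Pipette: 140 mM NaCl, 30 μM benzamil, pH 7.4. Bath: 140 mM KCl or NMDG-Cl, pH 7.1, plus 1 mM CaCl2. i(V) is recorded ± 70 μM DV. KCl data get linear fits; NMDG data get GHK fits with asymptotic negative-potential slope. Currents at −40 mV ± 1 mM nucleotide are normalized to in-patch control and Hill-fitted.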

Compound: NC(=O)C1=CN([C@@H]2O[C@H](COP(=O)(O)OP(=O)(O)OC[C@H]3O[C@@H](n4cnc5c(N)ncnc54)[C@H](OP(=O)(O)O)[C@@H]3O)[C@@H](O)[C@H]2O)C=CC1 [NADPH]
- Inhibition of Po / effect on gating (in words) ([1]; 1 mM Ca2+ i): inhibited to a variable extent

Compound: NC(=O)c1ccc[n+]([C@@H]2O[C@H](COP(=O)([O-])OP(=O)(O)OC[C@H]3O[C@@H](n4cnc5c(N)ncnc54)[C@H](OP(=O)(O)O)[C@@H]3O)[C@@H](O)[C@H]2O)c1 [NADP^+]
- Inhibition of Po / effect on gating (in words) ([1]; 1 mM Ca2+ i): inhibited to a variable extent

Compound: NC(=O)c1ccc[n+]([C@@H]2O[C@H](COP(=O)([O-])OP(=O)(O)OC[C@H]3O[C@@H](n4cnc5c(N)ncnc54)[C@H](O)[C@@H]3O)[C@@H](O)[C@H]2O)c1 [NAD^+]
- Inhibition of Po / effect on gating (in words) ([1]; 1 mM Ca2+ i): inhibited to a variable extent
- Effect on TrpM2 (in words) (TrpM2): activated

Compound: O=P(O)(O)OC[C@H]1O[C@H](OP(=O)(O)OP(=O)(O)O)[C@H](O)[C@@H]1O [PRPP, phospho-ribosyl-PP]
- Prevention of inhibition by concomitantly added ATP (in words) [1]: none
- Inhibition of Po / effect on gating (in words) ([1]; 1 mM Ca2+ i): failed to inhibit channel activity

Compound: O=P(O)(O)O [Pi, Inorganic phosphate]
- Prevention of inhibition by concomitantly added ATP (in words) [1]: none
- Inhibition of Po / effect on gating (in words) ([1]; 1 mM Ca2+ i): had little effect

Compound: O=c1ccn([C@@H]2O[C@H](COP(=O)(O)OP(=O)(O)OP(=O)(O)O)[C@@H](O)[C@H]2O)c(=O)[nH]1 [UTP]
- Inhibition of Po / effect on gating (in words) ([1]; 1 mM Ca2+ i): compatible with inhibition
- Inhibition of TrpM4b (in words) (TrpM4b): poor inhibitors

Compound: N=c1c2ncn3c2ncn1[C@@H]1O[C@H](COP(=O)(O)OP(=O)(O)OC[C@H]2O[C@@H]3[C@H](O)[C@@H]2O)[C@@H](O)[C@H]1O [cADP-ribose]
- Prevention of inhibition by concomitantly added ATP (in words) [1]: none
- Inhibition of Po / effect on gating (in words) ([1]; 1 mM Ca2+ i): failed to inhibit channel activity

Compound: Nc1nc2c(ncn2[C@@H]2O[C@@H]3COP(=O)(O)O[C@H]3[C@H]2O)c(=O)[nH]1 [cGMP]
- Prevention of inhibition by concomitantly added ATP (in words) [1]: none
- Inhibition of Po / effect on gating (in words) ([1]; 1 mM Ca2+ i): failed to affect gating

Compound: [O]=[V]([O-])([O-])[O-] [orthovanadate]
- Effect of vanadate solution on CA-NSC gating (in words) ([1]; 1-mM vanadate solution, 1 mM Ca2+ i): robust stimulation of channel gating to a Po close to unity
- Increase in single-channel current size [2]: ~30%

Compound: O=P(O)(O)OP(=O)(O)O [pyrophosphate]
- Inhibition ([1]; 2 mM, n = 4): 92 ± 2%

Compound: O=C[C@H](O)[C@H](O)[C@H](O)COP(=O)(O)O [ribose-5P]
- Prevention of inhibition by concomitantly added ATP (in words) [1]: none
- Inhibition of Po / effect on gating (in words) ([1]; 1 mM Ca2+ i): failed to inhibit channel activity

Compound: phosphatidyl inositol 4,5-bisphosphate [PI(4,5)P2]
- Inhibition of Po / effect on gating (in words) ([1]; 1 mM Ca2+ i): affected neither CA-NSC gating
